From ChEMBL document CHEMBL1130129, “Immunologically specific activation of a cephalosporin derivative of mitomycin C by monoclonal antibody beta-lactamase conjugates” (J Med Chem, 1997)

Experiments:
[1] = substrate: O=C(Cc1ccccc1)N[C@@H]1C(=O)N2C(C(=O)O)=C(COC(=O)Nc3ccc(N(CCCl)CCCl)cc3)CS[C@H]12; assay: (§1) Determination of kinetic constant (Km) for hydrolysis by beta-lactamase from Enterobacter cloacae 99
In short: (§2)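 Purified E. cloacae β-lactamase (0.1 µg/mL) added to prodrug in PBS pH 7.2 containing 12.5 µg/mL bovine serum albumin, 23 °C; β-lactam hydrolysis followed by loss of absorbance at 260 nm. Initial velocities taken from linear portions of absorbance-time plots and used to derive kinetic constants.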

[2] = substrate: O=C(O)CCCC(=O)N[C@@H]1C(=O)N2C(C(=O)O)=C(COC(=O)Nc3ccc(N(CCCl)CCCl)cc3)CS[C@H]12; assay: as §1; in short: as §2
[3] = substrate: CO[C@@]12[C@H](COC(N)=O)C3=C(C(=O)C(C)=C(NCC4=C(C(=O)O)N5C(=O)[C@@H](NC(=O)CCCC(=O)O)[C@H]5SC4)C3=O)N1C[C@@H]1N[C@@H]12; assay: as §1; in short: as §2
[4] = substrate: CO[C@@]12[C@H](COC(N)=O)C3=C(C(=O)C(C)=C(NCC4=C(C(=O)O)N5C(=O)[C@@H](NC(=O)Cc6ccccc6)[C@H]5SC4)C3=O)N1C[C@@H]1N[C@@H]12; assay: as §1; in short: as §2

B1: Beta-lactamase (Enterobacter cloacae), P05364 (protein)
chain: MMRKSLCCALLLGISCSALATPVSEKQLAEVVANTITPLMKAQSVPGMAVAVIYQGKPHYYTFGKADIAANKPVTPQTLFELGSISKTFTGVLGGDAIARGEISLDDAVTRYWPQLTGKQWQGIRMLDLATYTAGGLPLQVPDEVTDNASLLRFYQNWQPQWKPGTTRLYANASIGLFGALAVKPSGMPYEQAMTTRVLKPLKLDHTWINVPKAEEAHYAWGYRDGKAVRVSPGMLDAQAYGVKTNVQDMANWVMANMAPENVADASLKQGIALAQSRYWRIGSMYQGLGWEMLNWPVEANTVVEGSDSKVALAPLPVAEVNPPAPPVKASWVHKTGSTGGFGSYVAFIPEKQIGIVMLANTSYPNPARVEAAYHILEALQ
Km [1]: 7 µM
Km [2]: 43.2 µM
Km [3]: 119 µM
Km [4]: 48.9 µM
